Results published in ChEMBL document CHEMBL1151762, “5-(1-Acetoxyvinyl)-cycloSaligenyl-2',3'-dideoxy-2',3'- didehydrothymidine monophosphates, a second type of new, enzymatically activated cycloSaligenyl pronucleotides” (J Med Chem, 2008).

Assays:
[1] = Chemical stability assessed as half life of hydrolysis in 25 mM phosphate buffer at pH 7.3; type: physicochemical
In short: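 Triesters incubated at pH 7.3 in aqueous 25 mM phosphate buffer and followed by HPLC. Half-life is taken from disappearance of the triester.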

[2] = Chemical stability assessed as half life of hydrolysis in CEM cell extracts at pH 6.9; type: physicochemical, CCRF-CEM; settings: human
In short: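 T-lymphocyte CEM cell extracts at pH 6.9, analysed by HPLC. Half-life is taken from disappearance of the triester.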

[3] = system: Human immunodeficiency virus 2; assay: Antiviral activity against HIV2 replication in human thymidine kinase deficient CEM cells assessed as virus-induced cytopathic effect; type: functional, organism-based; settings: Human immunodeficiency virus 2, CCRF-CEM
In short: (§1)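 CEM T-lymphocyte cultures (wild-type CEM/0 or thymidine kinase-deficient CEM/TK-) infected with HIV-1 or HIV-2; read-out is virus-induced cytopathic effect (giant cell formation). EC50 = 50% effective concentration, given as the mean of two to three independent experiments.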

[4] = system: Human immunodeficiency virus 2; assay: Antiviral activity against HIV2 replication in human wild type CEM/0 cells assessed as virus-induced cytopathic effect; type: functional, organism-based; settings: Human immunodeficiency virus 2, CCRF-CEM; in short: as §1
[5] = system: Human immunodeficiency virus 1; assay: Antiviral activity against HIV1 replication in human wild type CEM/0 cells assessed as virus-induced cytopathic effect; type: functional, organism-based; settings: Human immunodeficiency virus 1, CCRF-CEM; in short: as §1
[6] = Chemical stability assessed as half life of hydrolysis in RPMI-1640 culture medium at pH 7.6 in presence 10% heat-inactivated fetal calf serum; type: physicochemical
In short: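 RPMI-1640 with 10% heat-inactivated fetal calf serum, pH 7.6 (the antiviral test medium), used in place of cell extract and run by the same HPLC procedure. Half-life is taken from disappearance of the triester.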

[7] = Cytotoxicity against human wild type CEM/0 cells; type: cell-based; settings: CCRF-CEM
In short: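 Wild-type CEM cells; cytostatic activity reported as the 50% cytostatic concentration.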

Compound: C=C(OC(C)=O)c1ccc2c(c1)COP(=O)(OC[C@@H]1C=C[C@H](n3cc(C)c(=O)[nH]c3=O)O1)O2 (some centres not stated)
- half-life [1]: 1.4 h
- half-life [2]: 7.8 min
- EC50 [3]: > 50000 nM
- EC50 [4]: 800 nM
- EC50 [5]: 650 nM
- half-life [6]: 1 h
- CC50 [7]: 111000 nM

Compound: C=C(OC(C)=O)c1cc2c(c(C(C)(C)C)c1)OP(=O)(OC[C@@H]1C=C[C@H](n3cc(C)c(=O)[nH]c3=O)O1)OC2 (some centres not stated)
- half-life [1]: 12.3 h
- half-life [2]: 2.4 min
- EC50 [3]: 1700 nM
- EC50 [4]: 880 nM
- EC50 [5]: 470 nM
- half-life [6]: 5.2 h
- CC50 [7]: 49000 nM

Compound: CC(=O)c1cc(C)c2c(c1)COP(=O)(OC[C@@H]1C=C[C@H](n3cc(C)c(=O)[nH]c3=O)O1)O2 (some centres not stated)
- half-life [1]: 0.75 h
- EC50 [3]: 36000 nM
- EC50 [4]: 2200 nM
- EC50 [5]: 540 nM
- half-life [6]: 1 h
- CC50 [7]: 96000 nM

Compound: CC(=O)c1ccc2c(c1)COP(=O)(OC[C@@H]1C=C[C@H](n3cc(C)c(=O)[nH]c3=O)O1)O2 (some centres not stated)
- half-life [1]: 0.3 h
- EC50 [3]: > 50000 nM
- EC50 [4]: 3000 nM
- EC50 [5]: 1300 nM
- half-life [6]: 0.6 h
- CC50 [7]: 148000 nM

Compound: Cc1cn([C@H]2C=C[C@@H](CO[P@@]3(=O)OCc4cc(C(OC(=O)C(C)C)OC(=O)C(C)C)cc(C(C)(C)C)c4O3)O2)c(=O)[nH]c1=O
- EC50 [3]: 3600 nM
- CC50 [7]: 40000 nM

Compound: C=C(OC(C)=O)c1cc(C)c2c(c1)COP(=O)(OC[C@@H]1C=C[C@H](n3cc(C)c(=O)[nH]c3=O)O1)O2 (some centres not stated)
- half-life [1]: 6.1 h
- half-life [2]: 4.2 min
- EC50 [3]: 730 nM
- EC50 [4]: 400 nM
- EC50 [5]: 180 nM
- half-life [6]: 1.8 h
- CC50 [7]: 18000 nM

Compound: CC(=O)OC(OC(C)=O)c1cc2c(c(C(C)(C)C)c1)OP(=O)(OC[C@@H]1C=C[C@H](n3cc(C)c(=O)[nH]c3=O)O1)OC2 (some centres not stated)
- EC50 [3]: 780 nM
- CC50 [7]: 19000 nM

Compound: Cc1cn([C@H]2C=C[C@@H](CO[P@]3(=O)OCc4cc(C(OC(=O)C(C)C)OC(=O)C(C)C)cc(C(C)(C)C)c4O3)O2)c(=O)[nH]c1=O
- EC50 [3]: 1400 nM
- CC50 [7]: 14000 nM

Compound: CC(=O)OC(OC(C)=O)c1cc2c(c(C(C)(C)C)c1)O[P@@](=O)(OC[C@@H]1C=C[C@H](n3cc(C)c(=O)[nH]c3=O)O1)OC2
- EC50 [3]: 3900 nM
- CC50 [7]: 51000 nM

Compound: Cc1cn([C@H]2C=C[C@@H](COP3(=O)OCc4cc(C=O)cc(C(C)(C)C)c4O3)O2)c(=O)[nH]c1=O (some centres not stated)
- EC50 [3]: 15000 nM
- CC50 [7]: 33000 nM

Compound: C=C(OC(C)=O)c1cc2c(c(C(C)(C)C)c1)O[P@](=O)(OC[C@@H]1C=C[C@H](n3cc(C)c(=O)[nH]c3=O)O1)OC2
- half-life [1]: 13.5 h
- half-life [2]: 2.4 min
- EC50 [3]: 270 nM
- EC50 [4]: 800 nM
- EC50 [5]: 210 nM
- half-life [6]: 7.6 h
- CC50 [7]: 20000 nM

Compound: CC(=O)c1cc2c(c(C(C)(C)C)c1)OP(=O)(OC[C@@H]1C=C[C@H](n3cc(C)c(=O)[nH]c3=O)O1)OC2 (some centres not stated)
- half-life [1]: 2.3 h
- EC50 [3]: 1700 nM
- EC50 [4]: 870 nM
- EC50 [5]: 450 nM
- half-life [6]: 2.5 h
- CC50 [7]: 49000 nM

Compound: CC(=O)OC(OC(C)=O)c1cc2c(c(C(C)(C)C)c1)O[P@](=O)(OC[C@@H]1C=C[C@H](n3cc(C)c(=O)[nH]c3=O)O1)OC2
- EC50 [3]: 290 nM
- CC50 [7]: 17000 nM

Compound: Cc1cn([C@H]2C=C[C@@H](CO[P@]3(=O)OCc4cc(C=O)cc(C(C)(C)C)c4O3)O2)c(=O)[nH]c1=O
- EC50 [3]: 2600 nM
- CC50 [7]: 27000 nM

Compound: C=C(OC(C)=O)c1cc2c(c(C(C)(C)C)c1)O[P@@](=O)(OC[C@@H]1C=C[C@H](n3cc(C)c(=O)[nH]c3=O)O1)OC2
- half-life [1]: 11.3 h
- half-life [2]: 2.4 min
- EC50 [3]: 1700 nM
- EC50 [4]: 1100 nM
- EC50 [5]: 470 nM
- half-life [6]: 3.7 h
- CC50 [7]: 67000 nM

Compound: Cc1cn([C@H]2C=C[C@@H](COP3(=O)OCc4cc(C(OC(=O)C(C)C)OC(=O)C(C)C)cc(C(C)(C)C)c4O3)O2)c(=O)[nH]c1=O (some centres not stated)
- EC50 [3]: 2400 nM
- CC50 [7]: 20000 nM

Compound: Cc1cn([C@H]2C=C[C@@H](CO)O2)c(=O)[nH]c1=O [STAVUDINE]
- EC50 [3]: 69000 nM
- EC50 [4]: 1100 nM
- EC50 [5]: 850 nM
- CC50 [7]: 220000 nM

Compound: CC(=O)c1cc2c(c(C(C)(C)C)c1)O[P@@](=O)(OC[C@@H]1C=C[C@H](n3cc(C)c(=O)[nH]c3=O)O1)OC2
- half-life [1]: 2.3 h
- EC50 [3]: 2800 nM
- EC50 [4]: 1200 nM
- EC50 [5]: 750 nM
- half-life [6]: 2 h
- CC50 [7]: 64000 nM

Compound: Cc1cn([C@H]2C=C[C@@H](CO[P@@]3(=O)OCc4cc(C=O)cc(C(C)(C)C)c4O3)O2)c(=O)[nH]c1=O
- EC50 [3]: 10000 nM
- CC50 [7]: 41000 nM

Compound: CC(=O)c1cc2c(c(C(C)(C)C)c1)O[P@](=O)(OC[C@@H]1C=C[C@H](n3cc(C)c(=O)[nH]c3=O)O1)OC2
- half-life [1]: 2.3 h
- EC50 [3]: 550 nM
- EC50 [4]: 510 nM
- EC50 [5]: 180 nM
- half-life [6]: 3.2 h
- CC50 [7]: 56000 nM
